Entries after “also recorded” stand apart in the source; their conditions may differ. One block for each compound: values may come before it.
Key:
IDH1(R132H) [1] = molecular target: T1, IDH1(R132H) (Homo sapiens, UniProt O75874, R132H); assay: IDH1; type: biochemical; conditions: for Inhibitory activity against IDH1(R132H), in words: compound screening at 50 μM
R132C IDH1 = R132C IDH1 (Homo sapiens, UniProt O75874, R132C); assay: Enzyme inhibition of R132C mutant IDH1; type: biochemical
WT IDH1 = WT IDH1 (Homo sapiens, UniProt O75874); assay: Enzyme inhibition of wild-type IDH1; type: biochemical
[2] = system: BXD-3752 glioma cells without IDH1 mutation; assay: Inhibition of proliferation of glioma stem-like cells; type: cell-based, human; conditions: 5 μM, 14 days treatment, no IDH1 mutation
Procedure, shortened: (§1)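 Patient-derived glioma cells grown as neurospheres in serum-free medium at 37 °C, 5% CO₂, 100% humidity. Cells seeded at 2000/well and exposed to increasing concentrations of test compound for 14 days. Viability read by Cell Counting Kit-8 following the kit protocol.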

[3] = system: BT142 glioma cells with R132H IDH1 mutation; assay: as above; type: cell-based, human; conditions: 5 μM, 14 days treatment
Procedure, shortened: as §1

IDH1(R132H) [4] = molecular target: T1, IDH1(R132H); assay: Steady-state kinetic study, mode of inhibition; type: biochemical
Procedure, shortened: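 IDH1(R132H) was expressed in E. coli and purified. Initial velocities were taken as the linear rate of NADPH consumption, followed by UV absorbance at 340 nm. Test compound, α-KG and NADPH levels were each varied. Data were fitted to competitive, noncompetitive and uncompetitive models, and the best model was chosen by highest R² and lowest AICc.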

Chain of WT IDH1 (O75874 whole entry): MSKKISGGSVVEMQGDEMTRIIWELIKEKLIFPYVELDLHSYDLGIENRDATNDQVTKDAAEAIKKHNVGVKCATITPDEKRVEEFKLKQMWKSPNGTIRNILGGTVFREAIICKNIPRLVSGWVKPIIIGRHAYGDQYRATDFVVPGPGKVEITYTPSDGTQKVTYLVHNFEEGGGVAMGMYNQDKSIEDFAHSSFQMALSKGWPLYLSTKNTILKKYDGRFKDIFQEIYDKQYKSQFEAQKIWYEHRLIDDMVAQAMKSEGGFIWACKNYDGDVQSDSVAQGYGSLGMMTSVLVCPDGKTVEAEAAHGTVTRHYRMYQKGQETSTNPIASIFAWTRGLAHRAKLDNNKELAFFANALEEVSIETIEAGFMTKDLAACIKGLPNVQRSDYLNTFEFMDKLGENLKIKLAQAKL
Chain of R132C IDH1 (O75874 whole entry R132C): as the sequence (O75874 whole entry) above, with R132C counted along it
T1 sequence (O75874 whole entry R132H): as the sequence (O75874 whole entry) above, with R132H counted along it

Ki (IDH1(R132H) [1]): 8.2 µM
Compound: O=S(=O)(Nc1cc(Oc2ccccc2)c(O)c2ccccc12)c1ccc(Br)cc1 [Compound 1, 4-bromo-N-(4-hydroxy-3-phenoxynaphthalen-1-yl)benzenesulfonamide]

Ki (IDH1(R132H) [1]): 4.1 µM
Fold increased inhibitory activity relative to compound 1 (IDH1(R132H) [1]; IDH1(R132H), vs compound 1): ~ 2 fold
Ki (R132C IDH1): > 50 µM
Ki (WT IDH1): > 50 µM
Compound: O=S(=O)(Nc1cc(Br)c(O)c2ccccc12)c1ccc(Br)cc1 [Compound 2, 4-bromo-N-(3-bromo-4-hydroxynaphthalen-1-yl)benzenesulfonamide]

Inhibitory activity against IDH1(R132H), in words (IDH1(R132H) [1]): inactive
Compound: Cc1ccc(-c2cc(NS(=O)(=O)c3ccc(C)cc3)c3ccccc3c2O)cc1 [Compound 3, N-(4-hydroxy-3-(p-tolyl)naphthalen-1-yl)-4-methylbenzenesulfonamide]
Activity against proliferation of BXD-3752 glioma cells [2]: did not exhibit activity
Activity against proliferation of BT142 glioma cells [3]: did not exhibit activity

Inhibitory activity against IDH1(R132H), in words (IDH1(R132H) [1]): inactive
Compound: O=S(=O)(Nc1cc(-c2ccc3ccccc3c2)c(O)c2ccccc12)c1ccc(Br)cc1 [Compound 4, 4-bromo-N-(1-hydroxy-[2,2’-binaphthalen]-4-yl)benzenesulfonamide]

Ki (IDH1(R132H) [1]): 17.5 µM
Compound: O=C(O)CCc1cc(NS(=O)(=O)c2ccc(Br)cc2)c2ccccc2c1O [Compound 5, 3-(4-((4-bromophenyl)sulfonamido)-1-hydroxynaphthalen-2-yl)propanoic acid]

Ki (IDH1(R132H) [1]): 2.4 µM
Compound: O=P(O)(O)CCc1cc(NS(=O)(=O)c2ccc(Br)cc2)c2ccccc2c1O [Compound 6, (2-(4-((4-bromophenyl)sulfonamido)-1-hydroxynaphthalen-2-yl)ethyl)phosphonic acid]

Ki (IDH1(R132H) [1]): 10.2 µM
Compound: COc1ccc(S(=O)(=O)Nc2cc(CCC(=O)O)c(O)c3ccccc23)cc1 [Compound 7, 3-(1-hydroxy-4-((4-methoxyphenyl)sulfonamido)naphthalen-2-yl)propanoic acid]

Ki (IDH1(R132H) [1]): ~25 µM
Compound: O=S(=O)(Nc1cc(Br)c(O)c2ccccc12)c1ccc(F)cc1 [Compound 8, N-(3-bromo-4-hydroxynaphthalen-1-yl)-4-fluorobenzenesulfonamide]

Ki (IDH1(R132H) [1]): 1.2 µM
Fold more active than compound 2 (IDH1(R132H) [1]; IDH1(R132H), vs compound 2): ~ 4 ×
Mode of inhibition against the substrate α-KG (IDH1(R132H) [4]; variable α-KG, Lineweaver-Burk plot): competitive inhibitor
Ki (R132C IDH1): > 50 µM
Ki (WT IDH1): > 50 µM
Compound: Cc1ccc(S(=O)(=O)Nc2cc(Br)c(O)c3ccccc23)cc1 [Compound 9, N-(3-bromo-4-hydroxynaphthalen-1-yl)-4-methylbenzenesulfonamide]
Activity against proliferation of BXD-3752 glioma cells [2]: did not show activity; also recorded: did not significantly affect growth
Mode of inhibition against the cofactor NADPH (IDH1(R132H) [4]; variable NADPH, Michaelis-Menten plot): noncompetitive mode of action; also recorded: non-competitive inhibitor
Activity against proliferation of BT142 glioma cells [3]: strongly inhibited the growth; also recorded: strong activity

Ki (IDH1(R132H) [1]): 0.6 µM
Ki (R132C IDH1): 36 µM
Ki (WT IDH1): > 50 µM
Compound: O=S(=O)(Nc1cc(Br)c(O)c2ccccc12)c1ccc(-c2ccccc2)cc1 [Compound 10, N-(3-bromo-4-hydroxynaphthalen-1-yl)-[1,1’-biphenyl]-4-sulfonamide]
Activity against proliferation of BXD-3752 glioma cells [2]: did not show activity; also recorded: did not significantly affect growth
Activity against proliferation of BT142 glioma cells [3]: strongly inhibited the growth; also recorded: strong activity

Ki (IDH1(R132H) [1]): 0.8 µM
Ki (R132C IDH1): > 50 µM
Ki (WT IDH1): > 50 µM
Compound: O=S(=O)(Nc1cc(Br)c(O)c2ccccc12)c1ccc2ccccc2c1 [Compound 11, N-(3-bromo-4-hydroxynaphthalen-1-yl)naphthalene-2-sulfonamide]

Compound: Cc1ccc(S(=O)(=O)Nc2ccc(O)c3ccccc23)cc1 [Compound 12, N-(4-hydroxynaphthalen-1-yl)-4-methylbenzenesulfonamide]
Ki (IDH1(R132H) [1]): 6.8 µM
Fold less active than compound 9 (IDH1(R132H) [1]; IDH1(R132H), vs compound 9): ~ 6 fold

Ki (IDH1(R132H) [1]): 11.1 µM
Compound: O=S(=O)(Nc1ccc(O)c2ccccc12)c1ccccc1 [Compound 13, N-(4-hydroxynaphthalen-1-yl)benzenesulfonamide]

Inhibitory activity against IDH1(R132H), in words (IDH1(R132H) [1]): Devoid of activity
Compound: O=S(=O)(Nc1ccc(O)c(Oc2ccccc2)c1)c1ccc(Br)cc1 [Compound 14, 4-bromo-N-(4-hydroxy-3-phenoxyphenyl)benzenesulfonamide]

Ki (IDH1(R132H) [1]): 7.3 µM
Compound: O=S(=O)(Nc1ccc(O)cc1)c1ccc(Br)cc1 [Compound 17, 4-bromo-N-(4-hydroxyphenyl)benzenesulfonamide]

Ki (IDH1(R132H) [1]): 9 µM
Compound: O=S(=O)(Nc1cccc(Br)c1)c1ccc(Br)cc1 [Compound 18, 4-bromo-N-(3-bromophenyl)benzenesulfonamide]

Inhibitory activity against IDH1(R132H), in words (IDH1(R132H) [1]): inactive
Compound: O=S(=O)(Nc1ccccc1)c1ccc(Br)cc1 [Compound 19, 4-bromo-N-phenylbenzenesulfonamide]

Ki (IDH1(R132H) [1]): 16.1 µM
Compound: O=S(=O)(Nc1ccc(F)c(Cl)c1)c1ccc(Br)cc1 [Compound 20, 4-bromo-N-(3-chloro-4-fluorophenyl)benzenesulfonamide]

Reference: publication PMC6205205 (Medicinal chemistry (Shariqah (United Arab Emirates)), 2018)
